Laboratory results: ChEMBL document CHEMBL5303300, “EUbOPEN Chemogenomics Library - Multiplex” (2023)
Values joined by “and” are separate entries in the source; they are usually repeats but may differ in a detail not shown here. Equal values may be shown once.

Tested on: HEK-293T
Assay: Multiplex assay against HEK293T
Format: toxicity, cell-based
Conditions: human, number of replicates 2
Outline: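 Compound was added to live cells that had been stained at seeding with Hoechst33342, BioTracker Green Microtubule Cytoskeleton Dye, MitoTracker Red and Annexin V Alexa Fluor 680, and imaging followed on a CQ1 microscope at 37°C and 5% CO2. CellPathfinder machine-learning gating divided cells into Hoechst high-intensity objects or normal cells, normal cells into healthy, pyknosed or fragmented nuclei, and pyknosed cells into mitotic or apoptotic. Tubulin, mitochondrial-mass and membrane-permeability phenotypes are per cents of healthy-nucleus cells.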

[1] = 12 h, 1 µM, compound concentration 1 uM
[2] = 12 h, 10 µM, compound concentration 10 uM
[3] = 24 h, 1 µM, compound concentration 1 uM
[4] = 24 h, 10 µM, compound concentration 10 uM
[5] = 48 h, 1 µM, compound concentration 1 uM
[6] = 48 h, 10 µM, compound concentration 10 uM

COC(=O)Nc1nc2c(s1)-c1c(c(-c3cccnc3)nn1-c1ccc(C3(N(C)C)CC3)cc1)CC2.Cl.Cl
Population Apoptotic (%) [1]: 62% and 58%
Population Fragmented Nuclei (%) [1]: 5% and 1%
Population Healthy Nuclei (%) [1]: 82% and 89%
Population Hoechst High Intensity Objects (%) [1]: 11% and 10%
Population Membrane Permeable-Phenotype (%) [1]: 1%
Population Mitochondria Different-Phenotype (%) [1]: 41% and 51%
Population Mitotic Cells (%) [1]: 37% and 41%
Population Normal (%) [1]: 88% and 89%
Population Pyknosed Nuclei (%) [1]: 12% and 9%
Population Tubulin-Different-Phenotype (%) [1]: 75% and 76%
Total Cell Count [1]: 359 and 348
Population Apoptotic (%) [2]: 73% and 64%
Population Fragmented Nuclei (%) [2]: 5%
Population Healthy Nuclei (%) [2]: 75% and 82%
Population Hoechst High Intensity Objects (%) [2]: 17% and 10%
Population Membrane Permeable-Phenotype (%) [2]: 3%
Population Mitochondria Different-Phenotype (%) [2]: 66% and 52%
Population Mitotic Cells (%) [2]: 26% and 35%
Population Normal (%) [2]: 82% and 89%
Population Pyknosed Nuclei (%) [2]: 18% and 11%
Population Tubulin-Different-Phenotype (%) [2]: 90% and 87%
Total Cell Count [2]: 245 and 351
Population Apoptotic (%) [3]: 66% and 71%
Population Fragmented Nuclei (%) [3]: 4%
Population Healthy Nuclei (%) [3]: 81% and 82%
Population Hoechst High Intensity Objects (%) [3]: 20% and 17%
Population Membrane Permeable-Phenotype (%) [3]: 2% and 1%
Population Mitochondria Different-Phenotype (%) [3]: 43% and 55%
Population Mitotic Cells (%) [3]: 33% and 28%
Population Normal (%) [3]: 79% and 82%
Population Pyknosed Nuclei (%) [3]: 14% and 12%
Population Tubulin-Different-Phenotype (%) [3]: 81% and 85%
Total Cell Count [3]: 313 and 342
Population Apoptotic (%) [4]: 67% and 58%
Population Fragmented Nuclei (%) [4]: 8% and 6%
Population Healthy Nuclei (%) [4]: 70% and 78%
Population Hoechst High Intensity Objects (%) [4]: 15% and 18%
Population Membrane Permeable-Phenotype (%) [4]: 4% and 3%
Population Mitochondria Different-Phenotype (%) [4]: 70% and 52%
Population Mitotic Cells (%) [4]: 32% and 41%
Population Normal (%) [4]: 85% and 81%
Population Pyknosed Nuclei (%) [4]: 21% and 14%
Population Tubulin-Different-Phenotype (%) [4]: 86% and 82%
Total Cell Count [4]: 240 and 296
Population Apoptotic (%) [5]: 62%
Population Fragmented Nuclei (%) [5]: 11% and 8%
Population Healthy Nuclei (%) [5]: 81% and 80%
Population Hoechst High Intensity Objects (%) [5]: 23% and 25%
Population Membrane Permeable-Phenotype (%) [5]: 1%
Population Mitochondria Different-Phenotype (%) [5]: 19% and 27%
Population Mitotic Cells (%) [5]: 37%
Population Normal (%) [5]: 76% and 74%
Population Pyknosed Nuclei (%) [5]: 6% and 11%
Population Tubulin-Different-Phenotype (%) [5]: 78% and 76%
Total Cell Count [5]: 490 and 355
Population Apoptotic (%) [6]: 64% and 60%
Population Fragmented Nuclei (%) [6]: 8% and 11%
Population Healthy Nuclei (%) [6]: 77% and 80%
Population Hoechst High Intensity Objects (%) [6]: 17% and 20%
Population Membrane Permeable-Phenotype (%) [6]: 3% and 2%
Population Mitochondria Different-Phenotype (%) [6]: 45% and 39%
Population Mitotic Cells (%) [6]: 35% and 40%
Population Normal (%) [6]: 82% and 79%
Population Pyknosed Nuclei (%) [6]: 13% and 8%
Population Tubulin-Different-Phenotype (%) [6]: 80% and 77%
Total Cell Count [6]: 310 and 354

Cc1ccc2c(N)c(C(=O)NC3CCc4cc(N5CC6CCC(C5)N6)ccc4C3)sc2n1.O=CO (configuration not stated)
Population Apoptotic (%) [1]: 50% and 60%
Population Fragmented Nuclei (%) [1]: 3% and 5%
Population Healthy Nuclei (%) [1]: 85% and 82%
Population Hoechst High Intensity Objects (%) [1]: 12% and 13%
Population Membrane Permeable-Phenotype (%) [1]: 2% and 1%
Population Mitochondria Different-Phenotype (%) [1]: 57% and 50%
Population Mitotic Cells (%) [1]: 50% and 39%
Population Normal (%) [1]: 87% and 86%
Population Pyknosed Nuclei (%) [1]: 11%
Population Tubulin-Different-Phenotype (%) [1]: 79% and 80%
Total Cell Count [1]: 342 and 430
Population Apoptotic (%) [2]: 77% and 90%
Population Fragmented Nuclei (%) [2]: 7% and 15%
Population Healthy Nuclei (%) [2]: 66% and 63%
Population Hoechst High Intensity Objects (%) [2]: 66% and 71%
Population Membrane Permeable-Phenotype (%) [2]: 15% and 21%
Population Mitochondria Different-Phenotype (%) [2]: 60% and 54%
Population Mitotic Cells (%) [2]: 22% and 9%
Population Normal (%) [2]: 33% and 28%
Population Pyknosed Nuclei (%) [2]: 26% and 21%
Population Tubulin-Different-Phenotype (%) [2]: 68% and 63%
Total Cell Count [2]: 206 and 183
Population Apoptotic (%) [3]: 58% and 60%
Population Fragmented Nuclei (%) [3]: 5% and 3%
Population Healthy Nuclei (%) [3]: 86% and 89%
Population Hoechst High Intensity Objects (%) [3]: 13% and 16%
Population Membrane Permeable-Phenotype (%) [3]: 1% and 2%
Population Mitochondria Different-Phenotype (%) [3]: 60% and 50%
Population Mitotic Cells (%) [3]: 41% and 40%
Population Normal (%) [3]: 86% and 83%
Population Pyknosed Nuclei (%) [3]: 8% and 6%
Population Tubulin-Different-Phenotype (%) [3]: 72% and 71%
Total Cell Count [3]: 413 and 427
Population Apoptotic (%) [4]: 95% and 72%
Population Fragmented Nuclei (%) [4]: 11% and 14%
Population Healthy Nuclei (%) [4]: 59% and 66%
Population Hoechst High Intensity Objects (%) [4]: 67% and 66%
Population Membrane Permeable-Phenotype (%) [4]: 14% and 13%
Population Mitochondria Different-Phenotype (%) [4]: 66% and 63%
Population Normal (%) [4]: 32% and 33%
Population Pyknosed Nuclei (%) [4]: 29% and 19%
Population Tubulin-Different-Phenotype (%) [4]: 61% and 55%
Total Cell Count [4]: 216 and 168
Population Apoptotic (%) [5]: 40% and 66%
Population Fragmented Nuclei (%) [5]: 5%
Population Healthy Nuclei (%) [5]: 88% and 87%
Population Hoechst High Intensity Objects (%) [5]: 8% and 10%
Population Membrane Permeable-Phenotype (%) [5]: 1% and 0%
Population Mitochondria Different-Phenotype (%) [5]: 32% and 41%
Population Mitotic Cells (%) [5]: 59% and 33%
Population Normal (%) [5]: 91% and 89%
Population Pyknosed Nuclei (%) [5]: 5% and 7%
Population Tubulin-Different-Phenotype (%) [5]: 61% and 73%
Total Cell Count [5]: 596 and 593
Population Apoptotic (%) [6]: 77% and 87%
Population Fragmented Nuclei (%) [6]: 9% and 15%
Population Healthy Nuclei (%) [6]: 57% and 60%
Population Hoechst High Intensity Objects (%) [6]: 67%
Population Membrane Permeable-Phenotype (%) [6]: 14% and 10%
Population Mitochondria Different-Phenotype (%) [6]: 63% and 70%
Population Mitotic Cells (%) [6]: 22% and 12%
Population Normal (%) [6]: 32%
Population Pyknosed Nuclei (%) [6]: 32% and 24%
Population Tubulin-Different-Phenotype (%) [6]: 48% and 57%
Total Cell Count [6]: 254 and 203

O=C(Nc1ccnc(NC(=O)C2CC2)c1)c1c(Cl)cccc1Cl
Population Apoptotic (%) [1]: 42% and 49%
Population Fragmented Nuclei (%) [1]: 3% and 2%
Population Healthy Nuclei (%) [1]: 81% and 83%
Population Hoechst High Intensity Objects (%) [1]: 9% and 5%
Population Membrane Permeable-Phenotype (%) [1]: 3% and 7%
Population Mitochondria Different-Phenotype (%) [1]: 11% and 10%
Population Mitotic Cells (%) [1]: 57% and 50%
Population Normal (%) [1]: 90% and 94%
Population Pyknosed Nuclei (%) [1]: 15% and 14%
Population Tubulin-Different-Phenotype (%) [1]: 43% and 37%
Total Cell Count [1]: 735 and 602
Population Apoptotic (%) [2]: 55% and 57%
Population Fragmented Nuclei (%) [2]: 3% and 2%
Population Healthy Nuclei (%) [2]: 92% and 91%
Population Hoechst High Intensity Objects (%) [2]: 3%
Population Membrane Permeable-Phenotype (%) [2]: 5% and 3%
Population Mitochondria Different-Phenotype (%) [2]: 8% and 9%
Population Mitotic Cells (%) [2]: 44% and 42%
Population Normal (%) [2]: 96%
Population Pyknosed Nuclei (%) [2]: 3% and 5%
Population Tubulin-Different-Phenotype (%) [2]: 32% and 35%
Total Cell Count [2]: 713 and 727
Population Apoptotic (%) [3]: 37% and 50%
Population Fragmented Nuclei (%) [3]: 4%
Population Healthy Nuclei (%) [3]: 84% and 85%
Population Hoechst High Intensity Objects (%) [3]: 5% and 6%
Population Membrane Permeable-Phenotype (%) [3]: 4% and 3%
Population Mitochondria Different-Phenotype (%) [3]: 3%
Population Mitotic Cells (%) [3]: 62% and 50%
Population Normal (%) [3]: 94% and 93%
Population Pyknosed Nuclei (%) [3]: 10% and 9%
Population Tubulin-Different-Phenotype (%) [3]: 17% and 19%
Total Cell Count [3]: 1049 and 883
Population Apoptotic (%) [4]: 42% and 69%
Population Fragmented Nuclei (%) [4]: 3% and 5%
Population Healthy Nuclei (%) [4]: 92% and 90%
Population Hoechst High Intensity Objects (%) [4]: 4% and 3%
Population Membrane Permeable-Phenotype (%) [4]: 1%
Population Mitochondria Different-Phenotype (%) [4]: 2% and 3%
Population Mitotic Cells (%) [4]: 57% and 30%
Population Normal (%) [4]: 95% and 96%
Population Pyknosed Nuclei (%) [4]: 3% and 4%
Population Tubulin-Different-Phenotype (%) [4]: 14% and 15%
Total Cell Count [4]: 757 and 769
Population Apoptotic (%) [5]: 19% and 24%
Population Fragmented Nuclei (%) [5]: 9% and 7%
Population Healthy Nuclei (%) [5]: 85% and 87%
Population Hoechst High Intensity Objects (%) [5]: 7%
Population Membrane Permeable-Phenotype (%) [5]: 3% and 4%
Population Mitochondria Different-Phenotype (%) [5]: 0% and 1%
Population Mitotic Cells (%) [5]: 80% and 75%
Population Normal (%) [5]: 92%
Population Pyknosed Nuclei (%) [5]: 4%
Population Tubulin-Different-Phenotype (%) [5]: 10% and 11%
Total Cell Count [5]: 2441 and 1608
Population Apoptotic (%) [6]: 38% and 32%
Population Fragmented Nuclei (%) [6]: 11%
Population Healthy Nuclei (%) [6]: 86% and 85%
Population Hoechst High Intensity Objects (%) [6]: 6% and 5%
Population Membrane Permeable-Phenotype (%) [6]: 1% and 0%
Population Mitochondria Different-Phenotype (%) [6]: 2%
Population Mitotic Cells (%) [6]: 61% and 67%
Population Normal (%) [6]: 93% and 94%
Population Pyknosed Nuclei (%) [6]: 2% and 3%
Population Tubulin-Different-Phenotype (%) [6]: 8% and 7%
Total Cell Count [6]: 1085 and 965
